A selection: hits, their analogues and other compounds. The true share with any hit is near 4.9%.
STAT3 act-1 – STAT3 signaling activation; U3A cells, IL-6 STAT3-luciferase reporter, luminescence; 100% = signal with IL-6 EC80 alone; actives 0.91% (n = 190,000); activation (% of control), % at 5.6 µM;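 active = activation above the screen-wide mean of compound activation plus 3 SD, cut at about 130% in these data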;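 also: 0% = background luminescence of wells with medium and substrate only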
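Material: STAT1-lacking human U3A cells, STAT3 luciferase reporter | Benchmarks: IL-6-only wells as 100% reference | Probe or stimulus: IL-6 (33 ng/mL) | Timing: Compound 1 h, then IL-6 6 h at 37 °C | Detection: Luminescence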
STAT1 inh – reduces IFN-gamma driven STAT1 reporter signal; NIH 3T3 STAT1-luciferase reporter, luminescence; inhibition, % at 5.5 µM; actives 0.35% (n = 200,000); AID 920;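 active = inhibition above a set limit, the mean inhibition across all tested compounds plus 3 SD, cut at about 34% in these data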;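 also: 0% = IFN-gamma with DMSO and 100% = IFN-gamma with 300 µM nifuroxazide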
STAT1 act-1 – increases IFN-gamma driven STAT1 reporter signal | NIH 3T3 STAT1-luciferase reporter, luminescence; 100% = IFN-gamma alone, no compound | actives 2.6% (n = 200,000) | activation (% of control), % at 5.5 µM | AID 932;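 active = activation above the screen-wide mean activation plus 3 SD, cut at about 130% in these data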;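 also: raw ratio to IFN-gamma control signal so 100% means no change and 0% no light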
STAT3 inh-1 – reduces IL-6 driven STAT3 reporter signal. inhibition, % at 5.5 µM. AID 862. U3A cells, IL-6 STAT3-luciferase reporter, luminescence; host cell line lacks STAT1. actives 0.89% (n = 190,000);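 active = inhibition above the mean inhibition across all screened compounds plus 3 SD, cut at about 44% in these data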;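 also: 0% = DMSO only wells and 100% = 100 µM nifuroxazide control wells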
NF-kB neuron act – NF-kB expression increase, human neuronal cells; NF-kB reporter expression; stronger effect = higher value; fold change at 12.5 µM; actives 1.6% (n = 190,000); AID 1239; in the data active = fold change above about 3.3
APP 5'UTR act – APP 5'UTR luciferase reporter activation; AID 1276; SH-SY5Y APP 5'UTR luciferase reporter, luminescence; zero percent = DMSO vehicle wells; actives 1% (n = 190,000); activation, % at 2 µM;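 active = activation above a set limit, based on mean plus 3 SD of controls, cut at about 140% in these data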
STAT3 inh-2 – confirmation of STAT3 signaling inhibitors; shares compounds with STAT3 inh-1; U3A cells, IL-6 STAT3 luciferase reporter, luminescence; cell line lacks STAT1; inhibition, % at 5.7 µM; actives 45% (n = 1,200); AID 1265;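 active = inhibition above the hit cutoff computed for the primary STAT3 screen, cut at about 44% in these data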;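 also: 0% = IL-6 plus DMSO and 100% = IL-6 plus nifuroxazide control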
NFkB inh STAT3ct – counter-screen for STAT3 inhibitors: NF-kappaB inhibition; inhibition, % at 5.7 µM; HEK293T NF-kB luciferase reporter, TNF-alpha induced; shares compounds with STAT3 inh-1; actives 36% (n = 1,200);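 active = inhibition above the mean of solvent-only control wells plus 3 SD, cutoff set per campaign, cut at about 13% in these data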;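 also: 0% = TNF-alpha with DMSO and 100% = TNF-alpha with MG high control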
STAT1 inh 2 – counter-screen for STAT3 inhibitors: STAT1 inhibition. inhibition, % at 5.7 µM. actives 27% (n = 1,200). shares compounds with STAT3 inh-1. AID 1317. NIH 3T3 STAT1-luciferase reporter, IFN-gamma induced, luminescence;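 active = inhibition above the mean plus 3 SD of solvent-only control wells, limit set per screening run, cut at about 16% in these data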;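 also: 0% = DMSO with IFN-gamma and 100% = nifuroxazide control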
STAT3 act-2 – STAT3 activation, confirmation assay | potentiation (% of control), % at 5.7 µM | actives 64% (n = 1,200) | U3A STAT3-luciferase reporter, IL-6 potentiation, luminescence; U3A cells lack STAT1; 100 means same as IL-6 alone | AID 1267 | shares compounds with STAT3 act-1;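 active = percent activation of the STAT3 luciferase reporter above a set limit taken from the earlier primary screen, cut at about 130% in these data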;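 also: 0% = background signal of medium plus substrate and 100% = median of IL-6 with DMSO wells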
NFkB act 2 – counter-screen for STAT3 activators: NF-kappaB activation; activation (% of control), % at 5.7 µM; shares compounds with STAT3 act-1; human cells, NF-kappaB reporter activation; actives 11% (n = 1,200); in the data active = activation above about 120%;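 also: reporter induced by TNF-alpha stimulation; 100% = median of stimulated DMSO wells and 0% = no signal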
STAT1 act-2 – STAT1 activation in STAT3 activator counter-screen; NIH 3T3 STAT1-luciferase reporter, IFN-gamma, luminescence; activation (% of control), % at 5.7 µM; shares compounds with STAT3 act-1; AID 1318; actives 13% (n = 1,200);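 active = activation above the solvent-only control well mean plus 3 SD, set per screening run, cut at about 120% in these data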;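 also: 100% = IFN-gamma with DMSO median signal so 100% means no change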
STAT1 activ conf – confirmation of STAT1 signaling activators. shares compounds with STAT1 act-1. NIH 3T3 STAT1-luciferase reporter, IFN-gamma potentiation, luminescence; 100% = IFN-gamma EC80 alone, no compound. activation (% of control), % at 5.7 µM. actives 97% (n = 1,200);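 active = activation above a set limit carried over from the earlier primary STAT1 screen, cut at about 140% in these data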;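 also: simple ratio to median IFN-gamma plus DMSO wells so 0% means no light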
NFkB act – counter-screen for STAT1 activators: NF-kappaB activation | AID 1306 | HEK293T NF-kB luciferase reporter, TNF-alpha stimulated, luminescence; 100% = TNF-alpha with vehicle only | actives 43% (n = 1,200) | activation (% of control), % at 5.7 µM | shares compounds with STAT1 act-1;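 active = activation above the mean of solvent-only control wells plus 3 SD, set per campaign, cut at about 130% in these data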;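 also: TNF-alpha given at a submaximal dose yielding about 80% of full reporter signal; values are well signal over median control so 100% means no change and 0% no light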
STAT3 act STAT1c – human STAT3 activation in STAT1 activator counter-screen; shares compounds with STAT1 act-1; activation (% of control), % at 5.7 µM; actives 46% (n = 1,200); U3A cells STAT3-luciferase reporter, IL-6, luminescence; cells lack STAT1; 100 = IL-6 alone, no compound effect; AID 1316;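 active = activation above the solvent-only control well mean plus 3 SD, set per plate batch, cut at about 110% in these data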;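 also: 0% = no luminescence and 100% = median IL-6 plus DMSO wells; higher means more STAT3 reporter activation so hits are non-selective activators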
An asterisk follows results filed as active; i = inactive; / = no result shown.

SMILES	STAT3 act-1	STAT1 inh	STAT1 act-1	STAT3 inh-1	NF-kB neuron act	APP 5'UTR act	STAT3 act-2	NFkB act 2	STAT1 act-2	others
CCOC(=O)c1[nH]c2ccccc2c1NC(=S)Nc1cc(C)ccc1C	155*	7	94	-64	1.6	-14	150*	98	87
Cc1ccc2oc(-c3cccc(NC(=S)NC(=O)/C=C/c4ccco4)c3)nc2c1	138*	-11	110	-37	0.49	16	130	109	123*
Cn1c(/N=C/c2cccs2)nc2ccccc21	147*	1	99	-55	0.59	-2	122	98	94
CCOC(=O)c1c(C)[nH]c(C(=O)OCC(=O)Nc2cc(C)c(Cl)cc2OC)c1C	142*	0	100	-54	0.98	/	127	102	105
CCn1c2ccccc2n2c(=O)c(=O)n(CC(=O)N3CCN(c4ccccc4OC)CC3)nc12	96	-3	102	10	0.98	-4	/	/	/
CCOc1ncccc1C(=O)N1CCN(c2cc(Cl)ccc2C)CC1	107	-5	102	-5	2.2	-91	/	/	/
Cc1cc(NC(=O)CSc2nc3c([nH]c4ccccc43)c(=O)n2-c2cccc(C(F)(F)F)c2)no1	148*	10	91	-49	1	19	138*	105	85
COc1cccc(OC)c1C(=O)NC(=S)Nc1ccc2c(c1)Cc1ccccc1-2	150*	0	100	-55	0.99	14	131	101	100
Cc1ccccc1NC(=O)c1ccc(NC(=O)c2ccco2)cc1	90	0	100	15	1.1	8	/	/	/
Cc1ccc(-c2nc3cccnc3s2)cc1NC(=O)C1c2ccccc2Oc2ccccc21	119	-20	118	-22	1.4	33	/	/	/
COc1ccc(C2CC3(CC(C)(C)NC(=S)N3)Oc3cc(O)cc(C)c32)cc1 (centres undefined)	363*	-6	105	-330	0.99	10	268*	110	106
O=c1c2c(nc3cc(-c4ccc(F)cc4)[nH]n13)CCCC2	56	-84	177*	53*	3.4*	168*	/	/	/	STAT3 inh-2=19;NFkB inh STAT3ct=-27;STAT1 inh 2=-133;STAT1 activ conf=240*;NFkB act=115;STAT3 act STAT1c=93
